# bCat KO growth – beta-catenin-lacking colon tumor cell growth suppression; 140,000 compounds, 1.5% hits; AID 818; viability, % at 10 µM; HCT116 beta-catenin knockout viability, CellTiter-Glo, 60 h; active compounds read low;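 active = viability at or under a set limit, the compound median less 4 SD, cut at about 6% in these data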;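 note: 0% = Hyamine 1622 control at 20 µM and 100% = untreated cell control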
# Dynein cargo inh – dynein cargo transport inhibition | 3617.4 mouse cells, GR-EGFP nuclear translocation imaging; test concentration mostly 20 µM; stimulated with dexamethasone, 1 µM; active compounds read low | 220,000 compounds, 0.47% hits | z-score, hits read low;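 active = plate z-score of nuclear minus cytoplasmic receptor signal below a set negative limit, without overly bright fluorescence or cell loss, cut at about -3.5 in these data, passing the limit was not always enough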;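 note: z-score of nuclear minus cytoplasmic ring GR-EGFP intensity difference per well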
#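 Medium: Induction medium lacking tetracycline, stripped serum | Probe or stimulus: 1.0 µM final dexamethasone stimulus | Schedule: 48 h induction, then 1 h compound, then 30 min agonist, 37 °C | Signal: Automated 10x imaging of fixed Hoechst-stained cells | Evaluation: Per-cell GR-EGFP intensity, nucleus versus surrounding cytoplasmic ring, well-averaged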
# PTEN del growth – PTEN-deleted cell growth suppression; HCT116 PTEN-null viability, CellTiter-Glo, 60 h; active compounds read low; viability, % at 10 µM; 140,000 compounds, 1.2% hits; AID 827;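 active = viability at or below a set limit, 4 SD under the median of all tested compounds, cut at about 3.7% in these data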;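 note: PTEN knockout HCT116 line with beta catenin targeted HCT116 as companion control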
# Autophagy mod – modulators of autophagy | 190,000 compounds, 0.98% hits | AID 463193 | calls only at 10 µM (by protocol) | MEF GFP-LC3 puncta imaging; test concentration mostly 10 µM;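 active = percentage of spot-positive cells more than 3 SD above its plate mean, without a fluorescence outlier flag or 80% toxicity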;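 note: spot-positive cell cutoff set from DMSO-treated cells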
# Lmaj promast – reduces viability of Leishmania major promastigotes. resazurin fluorescence viability. inhibition, % at 10 µM. 200,000 compounds, 9% hits. AID 1063; in the data active = inhibition above about 50%;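 note: promastigotes grown with compound for 44 hours at 28 °C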
# Dynein confirm – dynein cargo transport inhibition, confirmation. 1,000 compounds, 69% hits. calls only at 20 µM. AID 463116. 3617.4 GR-EGFP nuclear translocation imaging, dexamethasone-induced. shares compounds with Dynein cargo inh;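 active = inhibition of receptor movement into the nucleus at or above a set limit in both runs, with normal cell brightness and cell count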;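 note: dexamethasone at 1 µM final in well for 30 min; nuclear minus cytoplasmic GR-EGFP mean intensity difference in channel 2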
# An asterisk follows results filed as active; i = inactive; u = inconclusive; x = not tested or not shown; + = active, no number. This is a sample that favours compounds with a hit; in the whole collection about 9.2% have one here.
SMILES,bCat KO growth,Dynein cargo inh,PTEN del growth,Autophagy mod,Lmaj promast,Dynein confirm
CC(OC(=O)c1c2c(nc3ccccc13)/C(=C\c1ccc3c(c1)OCO3)CCC2)C(=O)Nc1ccc(S(N)(=O)=O)cc1 (stereo not drawn),8.5,0.153,5.9,i,14.4,x
O=C1C=CC(=O)N1c1cccc(-c2ccccc2)c1,x,-3.84*,x,x,x,i
Cc1cc(Cl)n2c(nc3cc(F)c(F)cc32)c1C#N,x,-4.34*,x,i,90.7*,+
O=C(CC1(C(F)(F)F)OCCO1)Nc1ccc2c(c1)OCO2,94.1,-0.0216,92.8,i,-3.9,x
COc1ccc(C2CC(c3cccs3)=NN2c2ccc(C=O)cc2)cc1 (stereo not drawn),84.9,-9.62,65.2,+,92.2*,i
COc1cccc(CN(C)CC(=O)Nc2ccccc2N2CCOCC2)c1OC,x,1.68,x,i,3.3,x
CC(C)(c1ccccc1)c1ccc(OCC(O)CNC2CCN(Cc3ccccc3)CC2)cc1 (stereo not drawn),x,-4.98*,x,+,100.5*,i
CC1(C)Cc2c(sc3c4nnnn4c4nnnn4c23)CO1,8.2,-4.73*,14.3,i,4.3,i
C=C1C(=O)[C@@]23[C@H](O)C[C@@H]4C(C)(C)CC[C@H](O)[C@]4(C)[C@@H]2C[C@H](O)[C@@H]1[C@H]3O,8.8,-5.11*,4.6,i,29.3,+
COc1cccc(-n2nnnc2S(C)(=O)=O)c1,11.7,-4.51*,1.3*,i,97.0*,+
COc1cc(OC)c2c(O)c3c(c(-c4c5c(c(O)c6c(OC)cc(OC)cc46)CO[C@@H](C)[C@H]5O)c2c1)[C@H](O)[C@H](C)OC3,x,-4.51*,x,i,-5.8,+
Cc1nc([N+](=O)[O-])c(Br)n1CC(=O)c1ccc(F)cc1,x,-6.08*,x,i,89.1*,+
COc1ccccc1NC1=C(NC(C)=O)C(=O)c2ccccc2C1=O,x,-5.07*,x,i,10.3,u
OC1(c2ccc3c(c2)OCO3)CCN(Cc2ccccn2)CC1,97.5,-0.398,99.6,i,12.5,x
CCN(CC)CCOc1ccccc1C(C)=O,x,0.51,x,i,-3.5,x
COc1ccc(CCNC(=O)C(NS(=O)(=O)c2ccc3c(c2)CCN3C(C)=O)C(C)C)cc1OC (stereo not drawn),x,-0.802,x,i,-2.6,x
O=C(c1ccc(F)cc1)C(CN1CCOCC1)c1ccccc1 (stereo not drawn),1.6*,-6.08*,1.6*,i,100.6*,+
CC1(C)C(=O)Nc2ccccc2N1C(=O)Cn1ncc(Cl)c(Cl)c1=O,x,-6.29*,x,x,x,+
CCN(CC)c1ccc(/C=C/C(=O)c2ccc(Br)cc2)cc1,83.5,-6.94,72.2,+,-4.2,+
c1ccc(-c2ccc(-c3nccc4ccccc34)[nH]2)cc1,x,-4.56,x,x,x,i
CN(NC(=O)COc1ccccc1)C1=NS(=O)(=O)c2ccccc21,x,1.01,x,i,-4.4,x
Cc1ccc(-n2nnnc2Sc2ccc(S(=O)(=O)NCCN(C)C)cc2[N+](=O)[O-])cc1,1.7*,-3.95*,1.6*,i,100.0*,+
Cc1nc([N+](=O)[O-])cn1CC(O)c1ccc(F)cc1 (stereo not drawn),x,-0.527,x,x,x,x
C=C1C(=O)[C@@]23[C@H](O)C[C@@H]4C(C)(C)CC[C@H](O)[C@@]4(C)[C@@H]2CC[C@@H]1[C@H]3O,2.1*,-5.46*,1.3*,i,100.4*,+
CCn1ccnc1CN1CCN(CCC(C)C)C(CCO)C1 (stereo not drawn),x,-0.52,x,i,-3.5,x
SMILES,bCat KO growth,Dynein cargo inh,PTEN del growth,Autophagy mod,Lmaj promast,Dynein confirm
COc1ccccc1NS(=O)(=O)c1cc([N+](=O)[O-])ccc1N/N=C/c1c[nH]c2ccccc12,35.8,-4.13,17.6,+,33.6,i
NC(=O)C1CCN(C(=O)c2cc(S(=O)(=O)N3CCOCC3)c(Cl)cc2Cl)CC1,94.7,-0.448,83.7,i,1.8,x
CC1CCN(CC(CS(=O)(=O)c2ccc([N+](=O)[O-])cc2)N2CCC(C)CC2)CC1 (stereo not drawn),x,-4.67*,x,x,x,+
CCOC(=S)SCC(=O)Nc1ncc(C)s1,x,-4.14*,x,x,x,i
O=C(O)CCN1C(=O)/C(=C\c2ccc(-c3nc4ccccc4s3)o2)SC1=S,91.9,-3.96,97.7,i,-5.7,i
Cc1cccc(OCC(=O)N/N=C\c2cn(C)c3ccccc23)c1,x,-0.451,x,i,9.1,x
O=C(CO/N=C/c1cccc([N+](=O)[O-])c1)Nc1ccc2ccccc2c1,96.0,1.27,103.6,i,-3.9,x
COC(=O)c1cc(=O)n(-c2ccccc2)c(=Nc2ccccc2)s1,25.8,-3.93*,25.3,i,87.0*,+
Cc1nc([N+](=O)[O-])c(Br)n1CC(=O)c1cccc([N+](=O)[O-])c1,x,-5.48*,x,i,86.2*,+
CC1(C)Cc2ccccc2C(C(Cc2ccccc2)C(N)=O)=N1 (stereo not drawn),x,0.448,x,i,9.2,x
COc1cccc(NC(=S)/C(=C(\[O-])c2cc(C)n(-c3ccccc3F)c2C)[n+]2ccc(N(C)C)cc2)c1,x,-0.352,x,i,40.8,x
Cc1nn(-c2ccccc2)c(N)c1C(c1ccccc1)c1c(C)nn(-c2ccccc2)c1N,72.7,-0.278,74.6,i,10.0,x
CC(=O)c1c(C)nc(-c2ccccc2)n1O,70.8,-0.283,79.7,i,-0.5,x
COc1cc(CNCCCN2CCOCC2)cc(Br)c1OCC(=O)N1CCCCC1,94.3,-0.218,105.2,i,-3.8,x
CCCCc1c(C)c(C#N)c2nc3ccccc3n2c1Cl,1.3*,-5.24*,1.1*,i,100.3*,+
CCn1nc(C)cc1C(=O)Sc1cccc(Br)c1,x,-4.02*,x,x,x,+
CCN1CCN(CCCNC(=O)c2cc3sccc3n2CC)CC1,88.8,-0.967,86.9,x,12.7,x
CC(C)CN1C(=O)c2ccc(NC(=O)Cc3ccccc3)cc2C1=O,x,1.28,x,i,-7.6,x
C#CCOc1ccc(Cl)cc1/C=N/O,105.9,0.643,96.4,i,-1.2,x
COc1ccc(/C=C2\CCn3c2nc2cc(C(=O)O)ccc2c3=O)cc1OC,x,2.17,x,x,x,x
CN(C)c1ccc(/C=C2\N=C(c3ccc(Cl)c([N+](=O)[O-])c3)NC2=O)cc1,x,-4.53,x,i,-5.8,+
CC(=O)N(CCC(c1ccco1)C(C)C)Cc1ccc(Cl)cc1 (stereo not drawn),x,-4.66*,x,x,x,i
CCCN1C/C(=C/c2ccc3c(c2)OCO3)C(=O)/C(=C/c2ccc3c(c2)OCO3)C1,2.0*,-4.63*,2.2*,i,100.3*,+
Cc1cc(S(=O)(=O)Nc2cc(C)c(O)c(C)c2)c(C)s1,1.9*,-3.99*,2.1*,i,100.4*,i
